Laboratory results reported in ChEMBL document CHEMBL1149862, “Guaiane sesquiterpene lactones and amino acid-sesquiterpene lactone conjugates from the aerial parts of Saussurea pulchella” (2008).

What was measured:
Assay type in all cases: functional
Conditions in all cases: read-out: ED50 (the source's name)
HCT-15 = assay: Cytotoxicity against human HCT15 cells by SRB assay
How it was run: (§1)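 Sulforhodamine B (SRB) bioassay on cultured human cancer lines: A549 (non-small cell lung carcinoma), SK-OV-3 (ovary malignant ascites), SK-MEL-2 (skin melanoma) and HCT (colon adenocarcinoma). Cytotoxicity is reported as ED₅₀ in µM.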

A549 = assay: Cytotoxicity against human A549 cells by SRB assay; how it was run: as §1
SK-MEL-2 = assay: Cytotoxicity against human SK-MEL-2 cells by SRB assay; how it was run: as §1
SK-OV-3 = assay: Cytotoxicity against human SKOV3 cells by SRB assay; how it was run: as §1

C=C1[C@@H]2[C@H]3OC(=O)[C@@H](CN[C@H](C(=O)O)[C@H](C)CC)[C@@H]3[C@@H](O)CC(=C)[C@@H]2C[C@@H]1O [PULCHELLAMINE G]
EC50 (HCT-15): > 30 µM
EC50 (A549): > 30 µM
EC50 (SK-MEL-2): > 30 µM
EC50 (SK-OV-3): > 30 µM

C=C1[C@@H]2[C@H]3OC(=O)[C@@H](CN[C@@H](CC(N)=O)C(=O)O)[C@@H]3[C@@H](O)CC(=C)[C@@H]2C[C@@H]1O [PULCHELLAMINE A]
EC50 (HCT-15): > 30 µM
EC50 (A549): > 30 µM
EC50 (SK-MEL-2): > 30 µM
EC50 (SK-OV-3): > 30 µM

C=C1[C@@H]2[C@H]3OC(=O)[C@@H](CN[C@@H](Cc4c[nH]c5ccccc45)C(=O)O)[C@@H]3[C@@H](O)CC(=C)[C@@H]2C[C@@H]1O [PULCHELLAMINE F]
EC50 (HCT-15): > 30 µM
EC50 (A549): > 30 µM
EC50 (SK-MEL-2): 18.6 µM
EC50 (SK-OV-3): 24.2 µM

COc1cccc2c1C(=O)c1c(O)c3c(c(O)c1C2=O)C[C@@](O)(C(=O)CO)C[C@@H]3O[C@H]1C[C@H](N)[C@H](O)[C@H](C)O1 [DOXORUBICIN]
EC50 (HCT-15): 0.164 µM
EC50 (A549): 0.007 µM
EC50 (SK-MEL-2): 0.117 µM
EC50 (SK-OV-3): 0.056 µM

C=C1[C@@H]2[C@H]3OC(=O)[C@H](C)[C@@H]3[C@@H](OC(=O)C(C)(O)CO)CC(=C)[C@@H]2C[C@@H]1O (stereo not given in full)
EC50 (HCT-15): > 30 µM
EC50 (A549): > 30 µM
EC50 (SK-MEL-2): > 30 µM
EC50 (SK-OV-3): > 30 µM

C=C1[C@@H]2[C@H]3OC(=O)[C@@H](CN[C@H](C(=O)O)C(C)C)[C@@H]3[C@@H](O)CC(=C)[C@@H]2C[C@@H]1O [PULCHELLAMINE E]
EC50 (HCT-15): > 30 µM
EC50 (A549): > 30 µM
EC50 (SK-MEL-2): > 30 µM
EC50 (SK-OV-3): > 30 µM

C=C1[C@@H]2[C@H]3OC(=O)[C@H](C)[C@@H]3[C@@H](O)CC(=C)[C@@H]2C[C@@H]1O
EC50 (HCT-15): > 30 µM
EC50 (A549): > 30 µM
EC50 (SK-MEL-2): > 30 µM
EC50 (SK-OV-3): > 30 µM

C=C1[C@@H]2[C@H]3OC(=O)[C@H](C)[C@@H]3[C@@H](O[C@@H]3O[C@H](CO)[C@@H](O)[C@H](O)[C@H]3O)CC(=C)[C@@H]2C[C@@H]1O
EC50 (HCT-15): > 30 µM
EC50 (A549): > 30 µM
EC50 (SK-MEL-2): > 30 µM
EC50 (SK-OV-3): > 30 µM

C=C1[C@@H]2[C@H]3OC(=O)[C@@H](CNCCCC(=O)O)[C@@H]3[C@@H](O)CC(=C)[C@@H]2C[C@@H]1O [PULCHELLAMINE B]
EC50 (HCT-15): > 30 µM
EC50 (A549): > 30 µM
EC50 (SK-MEL-2): > 30 µM
EC50 (SK-OV-3): > 30 µM

C=C1C(=O)O[C@@H]2[C@H]3C(=C)[C@@H](O)C[C@H]3C(=C)C[C@H](O)[C@@H]12 [DESACYLCYNAROPICRIN]
EC50 (HCT-15): 11.3 µM
EC50 (A549): 25.7 µM
EC50 (SK-MEL-2): 9.74 µM
EC50 (SK-OV-3): 11.3 µM

C=C1C(=O)O[C@@H]2[C@H]3C(=C)[C@H](O)C[C@H]3C(=C)C[C@H](OC(=O)C(C)(O)CO)[C@@H]12 (stereo not given in full)
EC50 (HCT-15): 28.8 µM
EC50 (A549): > 30 µM
EC50 (SK-MEL-2): 10.5 µM
EC50 (SK-OV-3): 18 µM

C=C(CO)C(=O)O[C@H]1CC(=C)[C@@H]2C[C@H](O)C(=C)[C@@H]2[C@H]2OC(=O)C(=C)[C@@H]21 [CYNAROPICRIN]
EC50 (HCT-15): 12.1 µM
EC50 (A549): 24.5 µM
EC50 (SK-MEL-2): 4.07 µM
EC50 (SK-OV-3): 7.42 µM

C=C1C(=O)O[C@@H]2[C@H]3C(=C)[C@@H](O)C[C@H]3C(=C)C[C@H](OC(=O)CC(C)(C)O)[C@@H]12
EC50 (HCT-15): 14.2 µM
EC50 (A549): > 30 µM
EC50 (SK-MEL-2): 6.78 µM
EC50 (SK-OV-3): 12.4 µM

C=C1[C@@H]2[C@H]3OC(=O)[C@@H](CN[C@@H](Cc4ccccc4)C(=O)O)[C@@H]3[C@@H](O)CC(=C)[C@@H]2C[C@@H]1O [PULCHELLAMINES D]
EC50 (HCT-15): > 30 µM
EC50 (A549): > 30 µM
EC50 (SK-MEL-2): > 30 µM
EC50 (SK-OV-3): > 30 µM

C=C1[C@@H]2[C@H]3OC(=O)[C@@H](CN4CCC[C@H]4C(=O)O)[C@@H]3[C@@H](OC(=O)C(C)(O)CO)CC(=C)[C@@H]2C[C@@H]1O (stereo not given in full) [PULCHELLAMINE C]
EC50 (HCT-15): 18.3 µM
EC50 (A549): 27.6 µM
EC50 (SK-MEL-2): 5.73 µM
EC50 (SK-OV-3): 11.8 µM
